Activity calls are given as the source filed them. No cut-off for these calls is given here.
Assays:
PBMC [1] = test: Induction of IFNalpha secretion in human PBMC; assay type: functional, cell-based
Outline: (§1)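 Human PBMCs (5×10^6/mL; 1×10^6 per well) were cultured 24 h with TLR9 agonist 5 µg/mL or TLR7/8 agonist 100 µg/mL, alone or with antagonist at 1:4. Compounds were dissolved in PBS. Supernatant cytokines were measured by Luminex human 25-plex bead assay. One representative donor of six.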

PBMC [2] = test: Induction of TNFalpha secretion in human PBMC; assay type: functional, cell-based; outline: as §1
PBMC [3] = test: Induction of MCP1 secretion in human PBMC; assay type: functional, cell-based; outline: as §1
PBMC [4] = test: (§2) Induction of IP10 secretion in human PBMC; assay type: functional, cell-based; outline: as §1
PBMC [5] = test: Induction of IL12 secretion in human PBMC; assay type: functional, cell-based; outline: as §1
PBMC [6] = test: Induction of MIG secretion in human PBMC; assay type: functional, cell-based; outline: as §1
PBMC [7] = test: Inhibition of 5'-TCTGTCRTTCT-X-TCTTRCTGTCT-5'-induced human PBMC proliferation treated 72 hrs before induction; assay type: functional, cell-based
PBMC [8] = test: Inhibition of 5'-TCTGTCRTTCT-X-TCTTRCTGTCT-5'-induced chemokines secretion in human PBMC at 1:5 agonist to drug ratio; assay type: functional, cell-based
Outline: (§3)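 Human PBMCs isolated from healthy volunteer blood by Ficoll gradient, cultured at 1×10^6/200 μL in supplemented RPMI 1640 with 10% heat-inactivated FBS. Treated for 24 h with agonist and/or antagonist dissolved in PBS; TLR9 agonist at 5 μg/mL, TLR7/8 agonist at 100 μg/mL. Supernatant cytokines/chemokines by Luminex human 25-plex bead assay; unstimulated cells as control.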

[9] = target: T1, Toll-like receptor 9 (Mus musculus) (UniProt Q9EQU3); test: Agonist activity at mouse TLR9 expressed in HEK293 cells assessed as activation of NF-kappaB at 10 ug/mL by SEAP reporter gene assay; assay type: functional, cell-based
T1 sequence (whole entry): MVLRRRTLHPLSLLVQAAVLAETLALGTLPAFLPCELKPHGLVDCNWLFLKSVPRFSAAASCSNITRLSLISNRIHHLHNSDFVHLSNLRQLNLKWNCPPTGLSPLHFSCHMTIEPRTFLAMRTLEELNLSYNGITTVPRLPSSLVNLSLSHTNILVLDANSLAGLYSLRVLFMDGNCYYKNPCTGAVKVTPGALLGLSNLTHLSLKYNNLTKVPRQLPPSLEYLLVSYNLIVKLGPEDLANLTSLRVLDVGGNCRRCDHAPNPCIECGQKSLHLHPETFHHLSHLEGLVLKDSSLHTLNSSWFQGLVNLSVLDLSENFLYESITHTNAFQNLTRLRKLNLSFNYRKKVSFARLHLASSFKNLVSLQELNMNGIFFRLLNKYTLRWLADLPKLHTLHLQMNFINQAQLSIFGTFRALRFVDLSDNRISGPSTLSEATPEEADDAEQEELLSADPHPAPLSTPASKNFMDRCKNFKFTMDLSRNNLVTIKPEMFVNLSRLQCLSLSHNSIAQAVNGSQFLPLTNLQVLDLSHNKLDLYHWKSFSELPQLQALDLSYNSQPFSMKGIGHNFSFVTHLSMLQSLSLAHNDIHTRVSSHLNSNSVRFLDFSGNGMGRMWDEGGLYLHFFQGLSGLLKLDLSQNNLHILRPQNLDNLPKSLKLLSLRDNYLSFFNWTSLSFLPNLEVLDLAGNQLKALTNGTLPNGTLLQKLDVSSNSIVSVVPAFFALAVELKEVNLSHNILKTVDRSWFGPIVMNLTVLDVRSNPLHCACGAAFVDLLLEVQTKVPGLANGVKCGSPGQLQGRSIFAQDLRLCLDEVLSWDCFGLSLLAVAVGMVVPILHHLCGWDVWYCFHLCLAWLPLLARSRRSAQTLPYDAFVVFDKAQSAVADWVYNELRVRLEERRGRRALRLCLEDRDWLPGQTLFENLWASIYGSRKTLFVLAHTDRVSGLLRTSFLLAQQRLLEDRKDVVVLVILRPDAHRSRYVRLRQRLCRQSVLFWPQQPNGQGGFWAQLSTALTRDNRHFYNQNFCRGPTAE
Outline: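 HEK293 cells stably expressing mouse TLR9 were transiently transfected with a SEAP reporter for 6 h. Compounds were added at 10 µg/mL for 18 h. SEAP was read with Quanti-Blue substrate and expressed as fold change in NF-κB activity.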

PBMC [10] = test: as §2; assay type: functional, cell-based; outline: as §1; remark: listed apart in the source
PBMC [11] = test: Inhibition of 5'-UGCUGUUCUG-X-GUCUUGUCGU-5'-induced cytokines secretion in human PBMC at 1:5 agonist to drug ratio; assay type: functional, cell-based; outline: as §3
[12] = target: Toll-like receptor 7 (Homo sapiens) (UniProt Q9NYK1); test: Antagonist activity at TLR7/8 in human PBMC assessed as inhibition of 5'-UGCUGUUCUG-X-GUCUUGUCGU-5'-induced NF-kappaB activation in human PBMC at 400 ug/mL treated 1 hr before induction measured after 2 hrs
Sequence of Toll-like receptor 7 (Homo sapiens) (Q9NYK1 whole entry, looked up): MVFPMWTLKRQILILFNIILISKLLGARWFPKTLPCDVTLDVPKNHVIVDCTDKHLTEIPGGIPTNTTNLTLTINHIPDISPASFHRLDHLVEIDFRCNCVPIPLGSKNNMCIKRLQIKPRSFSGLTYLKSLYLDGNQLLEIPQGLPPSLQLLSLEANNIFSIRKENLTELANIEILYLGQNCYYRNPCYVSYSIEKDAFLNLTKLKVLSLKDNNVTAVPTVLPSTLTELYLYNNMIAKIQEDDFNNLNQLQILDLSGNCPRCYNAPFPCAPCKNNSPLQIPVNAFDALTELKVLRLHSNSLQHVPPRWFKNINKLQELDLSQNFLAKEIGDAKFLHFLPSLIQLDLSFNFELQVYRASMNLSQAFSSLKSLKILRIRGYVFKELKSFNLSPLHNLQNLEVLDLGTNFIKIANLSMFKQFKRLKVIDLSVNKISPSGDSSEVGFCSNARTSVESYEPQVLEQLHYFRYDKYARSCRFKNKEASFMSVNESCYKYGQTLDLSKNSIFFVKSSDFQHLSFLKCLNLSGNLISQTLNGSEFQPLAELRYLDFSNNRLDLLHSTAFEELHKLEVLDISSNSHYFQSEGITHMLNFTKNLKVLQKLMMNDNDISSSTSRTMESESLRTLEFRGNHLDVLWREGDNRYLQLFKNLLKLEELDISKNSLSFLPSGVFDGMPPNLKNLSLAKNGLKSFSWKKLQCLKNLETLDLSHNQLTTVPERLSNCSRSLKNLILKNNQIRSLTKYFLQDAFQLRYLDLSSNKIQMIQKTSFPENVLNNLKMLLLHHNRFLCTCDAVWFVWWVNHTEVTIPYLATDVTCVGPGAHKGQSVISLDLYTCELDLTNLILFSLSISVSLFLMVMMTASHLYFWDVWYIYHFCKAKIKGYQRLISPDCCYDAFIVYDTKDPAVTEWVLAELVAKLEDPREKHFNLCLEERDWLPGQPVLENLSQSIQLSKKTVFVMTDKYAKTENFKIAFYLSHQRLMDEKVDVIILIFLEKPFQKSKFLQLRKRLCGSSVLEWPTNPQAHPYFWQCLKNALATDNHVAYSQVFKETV

PBMC [13] = test: Induction of IFN-gamma secretion in human PBMC; assay type: functional, cell-based; outline: as §1
PBMC [14] = test: Inhibition of 5'-TCTGTCRTTCT-X-TCTTRCTGTCT-5'-induced cytokines secretion in human PBMC at 1:5 agonist to drug ratio; assay type: functional, cell-based; outline: as §3
PBMC [15] = test: Induction of MIP1beta secretion in human PBMC; assay type: functional, cell-based; outline: as §1
PBMC [16] = test: Induction of IL6 secretion in human PBMC; assay type: functional, cell-based; outline: as §1
PBMC [17] = test: Inhibition of 5'-UGCUGUUCUG-X-GUCUUGUCGU-5'-induced chemokines secretion in human PBMC at 1:5 agonist to drug ratio; assay type: functional, cell-based; outline: as §3
[18] = target: T1, Toll-like receptor 9 (Mus musculus); test: Antagonist activity at mouse TLR9 expressed in HEK293 cells assessed as inhibition of 5'-CTATCTGTCGTTCTCTGT-3'-induced NF-kappaB activation by SEAP reporter gene assay; assay type: functional, cell-based
Outline: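 Mouse TLR9-HEK293 cells were transfected with a SEAP reporter for 6 h. They were then stimulated for 18 h with agonist (0.25 or 0.5 µg/mL) plus increasing antagonist concentrations or set agonist:antagonist ratios. Quanti-Blue read-out, reported as % NF-κB activity with agonist alone as 100%.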

[19] = target: T2, Toll-like receptor 9 (Homo sapiens) (UniProt Q9NR96); test: Antagonist activity at TLR9 in human PBMC assessed as inhibition of 5'-TCTGTCRTTCT-X-TCTTRCTGTCT-5'-induced NF-kappaB activation at 40 ug/mL treated 1 hr before induction measured after 2 hrs; assay type: functional
T2 sequence (whole entry): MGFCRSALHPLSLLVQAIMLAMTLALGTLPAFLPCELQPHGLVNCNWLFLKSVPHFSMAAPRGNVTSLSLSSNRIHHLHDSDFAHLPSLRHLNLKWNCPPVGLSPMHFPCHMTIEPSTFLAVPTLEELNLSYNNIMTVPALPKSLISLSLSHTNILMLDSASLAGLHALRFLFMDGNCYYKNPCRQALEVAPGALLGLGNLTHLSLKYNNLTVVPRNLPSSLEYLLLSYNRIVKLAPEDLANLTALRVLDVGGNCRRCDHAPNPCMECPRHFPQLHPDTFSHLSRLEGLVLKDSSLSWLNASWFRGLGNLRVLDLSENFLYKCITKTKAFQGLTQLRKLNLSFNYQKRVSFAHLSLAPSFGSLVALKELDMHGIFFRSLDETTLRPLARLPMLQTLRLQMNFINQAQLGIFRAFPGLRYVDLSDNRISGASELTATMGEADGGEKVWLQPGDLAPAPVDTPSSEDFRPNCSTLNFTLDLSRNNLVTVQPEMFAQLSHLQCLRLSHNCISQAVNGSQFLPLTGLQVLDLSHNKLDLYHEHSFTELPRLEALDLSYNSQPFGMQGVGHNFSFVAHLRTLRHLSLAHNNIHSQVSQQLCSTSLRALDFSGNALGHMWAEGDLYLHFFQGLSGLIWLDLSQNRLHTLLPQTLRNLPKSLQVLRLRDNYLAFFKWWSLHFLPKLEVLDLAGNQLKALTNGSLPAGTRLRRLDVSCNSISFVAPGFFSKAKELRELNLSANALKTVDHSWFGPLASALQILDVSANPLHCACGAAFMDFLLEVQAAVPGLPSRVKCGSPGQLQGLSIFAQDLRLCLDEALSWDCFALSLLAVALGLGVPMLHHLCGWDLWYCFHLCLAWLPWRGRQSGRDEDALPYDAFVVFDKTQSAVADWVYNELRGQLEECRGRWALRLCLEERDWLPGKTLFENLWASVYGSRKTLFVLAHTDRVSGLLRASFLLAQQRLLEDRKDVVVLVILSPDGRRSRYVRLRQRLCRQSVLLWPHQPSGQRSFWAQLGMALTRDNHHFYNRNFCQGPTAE
Outline: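 Human PBMCs plated at 1×10^7 cells/well were preincubated with antagonist at the indicated concentrations for 1 h. TLR9 or TLR7/8 agonist was then added for 2 h. Nuclear extracts were analysed for NF-κB by EMSA. One representative donor of three.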

[20] = target: T2, Toll-like receptor 9 (Homo sapiens); test: Agonist activity at TLR9 in human PBMC assessed as NF-kappaB activation at 5 ug/mL; assay type: functional
Outline: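 Human PBMCs from healthy-donor blood (Ficoll) plated at 1×10^7 cells/well, stimulated for 2 h. Nuclear extracts analysed for NF-κB binding by EMSA on native polyacrylamide gels with autoradiography. One representative donor of three.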

| SMILES | Activity (PBMC [1]) | Activity (PBMC [2]) | Activity (PBMC [3]) | Activity (PBMC [4]) | Activity (PBMC [5]) | Activity (PBMC [6]) | Activity (PBMC [7]) | Activity (PBMC [8]) | Activity [9] | Activity (PBMC [10]) | Activity (PBMC [11]) | Activity [12] | Activity (PBMC [13]) | Activity (PBMC [14]) | Activity (PBMC [15]) | Activity (PBMC [16]) | Activity (PBMC [17]) | Activity [18] | Activity [19] | Activity [20] |
| --- | --- | --- | --- | --- | --- | --- | --- | --- | --- | --- | --- | --- | --- | --- | --- | --- | --- | --- | --- | --- |
| CO[C@@H]1[C@H](OP(=O)(S)OC[C@H]2O[C@@H](n3ccc(N)nc3=O)C[C@@H]2OP(=O)(S)OC[C@H]2O[C@@H](n3ccc4c(=O)[nH]c(N)nc43)C[C@@H]2OP(=O)(S)OC[C@H]2O[C@@H](n3cc(C)c(=O)[nH]c3=O)C[C@@H]2OP(=O)(S)OC[C@H]2O[C@@H](n3cc(C)c(=O)[nH]c3=O)C[C@@H]2OP(=O)(S)OC[C@H]2O[C@@H](n3ccc(N)nc3=O)C[C@@H]2OP(=O)(S)OC[C@H]2O[C@@H](n3cc(C)c(=O)[nH]c3=O)C[C@@H]2OP(=O)(S)OC[C@H]2O[C@@H](n3ccc(N)nc3=O)C[C@@H]2OP(=O)(S)OC[C@H]2O[C@@H](n3cc(C)c(=O)[nH]c3=O)C[C@@H]2OP(=O)(S)OC[C@H]2O[C@@H](n3cnc4c(=O)[nH]c(N)nc43)C[C@@H]2OP(=O)(S)OC[C@H]2O[C@@H](n3cc(C)c(=O)[nH]c3=O)C[C@@H]2O)[C@@H](COP(=O)(S)O[C@H]2[C@@H](OC)[C@H](n3cnc4c(=O)[nH]c(N)nc43)O[C@@H]2COP(=O)(S)O[C@H]2C[C@H](n3cc(C)c(=O)[nH]c3=O)O[C@@H]2COP(=O)(S)O[C@H]2C[C@H](n3ccc(N)nc3=O)O[C@@H]2COP(=O)(S)O[C@H]2C[C@H](n3cc(C)c(=O)[nH]c3=O)O[C@@H]2COP(=O)(S)O[C@H]2C[C@H](n3cnc4c(N)ncnc43)O[C@@H]2COP(=O)(S)O[C@H]2C[C@H](n3cc(C)c(=O)[nH]c3=O)O[C@@H]2COP(=O)(S)O[C@@H]2[C@H](O)[C@@H](n3ccc(N)nc3=O)O[C@H]2CO)O[C@H]1n1ccc(=O)[nH]c1=O (stereo not given in full) | inactive | inactive | inactive | inactive | inactive | inactive | Active | Active | inactive | inactive | Active | Active | inactive | Active | inactive | inactive | Active | Active | Active | – |
| Cc1cn([C@H]2C[C@H](OP(=O)(S)OC[C@H]3O[C@@H](n4ccc(N)nc4=O)C[C@@H]3OP(=O)(S)OC[C@H]3O[C@@H](n4cc(C)c(=O)[nH]c4=O)C[C@@H]3OP(=O)(S)OC[C@H]3O[C@@H](n4cnc5c(=O)[nH]c(N)nc54)C[C@@H]3OP(=O)(S)OC[C@H]3O[C@@H](n4cc(C)c(=O)[nH]c4=O)C[C@@H]3OP(=O)(S)OC[C@H]3O[C@@H](n4ccc(N)nc4=O)C[C@@H]3OP(=O)(S)OC[C@H]3O[C@@H](n4ccc5c(N)ncnc54)C[C@@H]3OP(=O)(S)OC[C@H]3O[C@@H](n4cc(C)c(=O)[nH]c4=O)C[C@@H]3OP(=O)(S)OC[C@H]3O[C@@H](n4cc(C)c(=O)[nH]c4=O)C[C@@H]3OP(=O)(S)OC[C@H]3O[C@@H](n4ccc(N)nc4=O)C[C@@H]3OP(=O)(S)OC[C@H]3O[C@@H](n4cc(C)c(=O)[nH]c4=O)C[C@@H]3OP(=O)(S)OCC(O)COP(=O)(S)O[C@H]3C[C@H](n4cc(C)c(=O)[nH]c4=O)O[C@@H]3COP(=O)(S)O[C@H]3C[C@H](n4ccc(N)nc4=O)O[C@@H]3COP(=O)(S)O[C@H]3C[C@H](n4cc(C)c(=O)[nH]c4=O)O[C@@H]3COP(=O)(S)O[C@H]3C[C@H](n4cc(C)c(=O)[nH]c4=O)O[C@@H]3COP(=O)(S)O[C@H]3C[C@H](n4ccc5c(=O)[nH]c(N)nc54)O[C@@H]3COP(=O)(S)O[C@H]3C[C@H](n4ccc(N)nc4=O)O[C@@H]3COP(=O)(S)O[C@H]3C[C@H](n4cc(C)c(=O)[nH]c4=O)O[C@@H]3COP(=O)(S)O[C@H]3C[C@H](n4cnc5c(=O)[nH]c(N)nc54)O[C@@H]3COP(=O)(S)O[C@H]3C[C@H](n4cc(C)c(=O)[nH]c4=O)O[C@@H]3COP(=O)(S)O[C@H]3C[C@H](n4ccc(N)nc4=O)O[C@@H]3COP(=O)(S)O[C@H]3C[C@H](n4cc(C)c(=O)[nH]c4=O)O[C@@H]3CO)[C@@H](CO)O2)c(=O)[nH]c1=O (stereo not given in full) | Active | Active | Active | Active | Active | Active | – | – | – | Active | – | – | Active | – | Active | Active | – | – | – | Active |
